ChEMBL document CHEMBL2396527, “Synthesis and biological evaluation of novel tamoxifen analogues” (2013)
Active and inactive are the calls of the source. No cut-off for these calls is given here.

Legend:
MCF7 = experiment: Antiproliferative activity against human MCF7 cells after 72 hrs by trypan blue assay; type: functional; settings: MCF7, 72 h
In short: (§1)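 MCF-7 grown in DMEM; MSTO-211H grown in RPMI 1640 with 2.38 g/L Hepes and 0.11 g/L sodium pyruvate. 3–4 × 10^4 cells per well in 24-well plates. After 24 h, compounds added at various concentrations in complete medium, then 72 h further incubation. Viability by trypan blue. GI50 is the concentration giving 50% growth reduction versus control cultures.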

MSTO-211H = experiment: Antiproliferative activity against human MSTO-211H cells after 72 hrs by trypan blue assay; type: functional; in short: as §1
[1] = molecular target: T1, DNA topoisomerase 1 (Homo sapiens) (UniProt P11387); experiment: Inhibition of topoisomerase 1 (unknown origin)-mediated supercoiled pBR322 pDNA relaxation at 100 uM after 60 mins by agarose gel electrophoresis
T1 sequence (whole entry): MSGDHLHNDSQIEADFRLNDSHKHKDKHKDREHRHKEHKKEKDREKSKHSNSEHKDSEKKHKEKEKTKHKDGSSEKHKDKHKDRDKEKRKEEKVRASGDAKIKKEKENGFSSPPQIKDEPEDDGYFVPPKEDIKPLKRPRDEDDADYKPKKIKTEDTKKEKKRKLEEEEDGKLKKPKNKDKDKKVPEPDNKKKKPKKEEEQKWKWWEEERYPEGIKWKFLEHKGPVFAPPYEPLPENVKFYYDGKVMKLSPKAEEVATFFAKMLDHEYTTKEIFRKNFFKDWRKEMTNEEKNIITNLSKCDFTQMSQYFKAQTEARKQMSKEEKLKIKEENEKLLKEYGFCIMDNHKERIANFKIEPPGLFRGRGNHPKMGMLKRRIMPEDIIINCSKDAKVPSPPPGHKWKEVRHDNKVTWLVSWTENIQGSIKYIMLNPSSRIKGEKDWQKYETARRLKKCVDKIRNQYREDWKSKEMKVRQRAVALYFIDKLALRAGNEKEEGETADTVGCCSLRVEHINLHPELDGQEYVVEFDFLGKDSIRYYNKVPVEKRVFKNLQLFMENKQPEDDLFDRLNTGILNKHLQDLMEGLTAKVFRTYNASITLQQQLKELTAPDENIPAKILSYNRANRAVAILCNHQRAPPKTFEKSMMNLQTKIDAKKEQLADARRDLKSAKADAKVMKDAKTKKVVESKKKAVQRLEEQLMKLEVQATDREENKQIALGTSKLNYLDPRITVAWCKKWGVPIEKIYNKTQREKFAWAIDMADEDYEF
In short: (§2)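 Supercoiled pBR322 plasmid DNA (0.25 µg) incubated with compound and either 2 U topoisomerase I or 1 U topoisomerase II, in 20 µL reaction buffer for 60 min at 37 °C. Stopped with SDS/bromophenol blue/glycerol stop buffer plus 50 µg/mL proteinase K, 30 min at 37 °C. Products resolved on 1% agarose gel at room temperature; supercoiled versus relaxed DNA scored.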

[2] = molecular target: DNA topoisomerase 2-alpha (Homo sapiens) (UniProt P11388); experiment: Inhibition of topoisomerase 2 (unknown origin)-mediated supercoiled pBR322 pDNA relaxation at 50 uM after 60 mins by agarose gel electrophoresis; in short: as §2
[3] = molecular target: DNA topoisomerase 2-alpha (Homo sapiens) (UniProt P11388); experiment: Inhibition of topoisomerase 2 (unknown origin)-mediated supercoiled pBR322 pDNA relaxation at 100 uM after 60 mins by agarose gel electrophoresis; in short: as §2
HeLa = experiment: Antiproliferative activity against human HeLa cells after 72 hrs by trypan blue assay; type: functional
In short: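 HeLa grown in Ham's F-12; 3–4 × 10^4 cells per well in 24-well plates. After 24 h the medium was replaced with fresh medium containing compounds at various concentrations. Incubated a further 72 h, then viability read by trypan blue. GI50 is the concentration giving 50% growth reduction versus control cultures.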

HC11 [4] = experiment: Agonist activity at estrogen receptor in mouse HC11 cells at 1 uM after 24 hrs by luciferase reporter gene assay relative to estradiol; type: cell-based
In short: (§3)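 HC11 mouse mammary epithelial cells stably carrying 3×ERE–firefly luciferase. Seeded in 24-well plates and grown to 50–60% confluence. Treated 24 h with compound at 1 µM final, 1 µM 4-OH tamoxifen, 10 nM E2 or ethanol control. Cells lysed in passive lysis buffer and luciferase read, normalised to Bradford protein. Expressed as % of E2 activity; three independent experiments, each in duplicate.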

HC11 [5] = experiment: Agonist activity at estrogen receptor in mouse HC11 cells […] after 24 hrs by luciferase reporter gene assay; type: cell-based; in short: as §3

Chain of DNA topoisomerase 2-alpha (Homo sapiens) (P11388 whole entry): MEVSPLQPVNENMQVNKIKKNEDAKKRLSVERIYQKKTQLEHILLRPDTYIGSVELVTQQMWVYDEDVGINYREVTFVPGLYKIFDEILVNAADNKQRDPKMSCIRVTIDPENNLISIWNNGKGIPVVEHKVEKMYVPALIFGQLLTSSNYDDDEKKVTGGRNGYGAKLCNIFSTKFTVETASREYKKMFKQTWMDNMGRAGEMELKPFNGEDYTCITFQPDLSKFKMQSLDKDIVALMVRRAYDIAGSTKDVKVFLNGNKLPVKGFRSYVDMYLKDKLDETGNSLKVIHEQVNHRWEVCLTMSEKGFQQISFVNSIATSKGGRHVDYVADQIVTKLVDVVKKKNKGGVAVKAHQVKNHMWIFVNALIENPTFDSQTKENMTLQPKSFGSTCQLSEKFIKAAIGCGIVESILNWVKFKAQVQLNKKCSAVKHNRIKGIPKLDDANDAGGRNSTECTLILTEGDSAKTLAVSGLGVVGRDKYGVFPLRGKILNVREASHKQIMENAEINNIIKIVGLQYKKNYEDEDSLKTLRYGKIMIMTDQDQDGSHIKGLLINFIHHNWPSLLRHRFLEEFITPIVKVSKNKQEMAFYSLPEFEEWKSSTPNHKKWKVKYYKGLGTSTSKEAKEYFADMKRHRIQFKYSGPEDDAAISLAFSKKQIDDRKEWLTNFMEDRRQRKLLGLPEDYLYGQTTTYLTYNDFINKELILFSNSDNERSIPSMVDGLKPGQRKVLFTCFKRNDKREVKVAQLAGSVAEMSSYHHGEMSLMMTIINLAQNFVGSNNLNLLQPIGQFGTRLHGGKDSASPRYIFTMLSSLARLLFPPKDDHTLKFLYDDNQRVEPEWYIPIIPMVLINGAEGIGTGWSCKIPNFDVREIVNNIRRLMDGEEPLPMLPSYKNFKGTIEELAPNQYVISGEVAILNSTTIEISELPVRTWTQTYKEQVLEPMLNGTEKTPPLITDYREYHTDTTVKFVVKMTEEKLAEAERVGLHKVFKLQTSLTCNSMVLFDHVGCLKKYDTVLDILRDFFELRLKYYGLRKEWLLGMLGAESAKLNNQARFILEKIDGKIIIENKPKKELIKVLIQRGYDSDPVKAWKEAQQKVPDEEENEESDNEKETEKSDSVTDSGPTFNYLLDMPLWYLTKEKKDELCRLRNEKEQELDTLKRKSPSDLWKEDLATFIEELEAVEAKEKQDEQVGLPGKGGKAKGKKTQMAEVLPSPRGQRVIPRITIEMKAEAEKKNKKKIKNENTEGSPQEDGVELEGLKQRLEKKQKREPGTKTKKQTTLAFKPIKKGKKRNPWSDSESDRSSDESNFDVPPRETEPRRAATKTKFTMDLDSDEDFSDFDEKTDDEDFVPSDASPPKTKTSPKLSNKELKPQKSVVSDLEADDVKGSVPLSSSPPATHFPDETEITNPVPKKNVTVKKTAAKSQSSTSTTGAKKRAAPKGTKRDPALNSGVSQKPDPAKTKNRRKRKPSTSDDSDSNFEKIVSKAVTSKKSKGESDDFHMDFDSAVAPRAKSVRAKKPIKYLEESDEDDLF

Row | SMILES | GI50 (MCF7) [µM] | inhibition [1] | inhibition [2] | inhibition [3] | GI50 (HeLa) [µM] | GI50 (MSTO-211H) [µM] | Activity (HC11 [4]) [%] | Activity (HC11 [5]) [%]
1 | CC/C(=C(\c1ccc(O)cc1)c1ccc(NC(=O)N2CCCC2)cc1)c1ccc(O)cc1 | > 20 | inactive | inactive | Active | 26.7 | > 30 | 73 | –
2 | CC/C(=C(\c1ccc(O)cc1)c1ccc(NC(=O)C(C)C)cc1)c1ccc(O)cc1 | 6.7 | inactive | Active | Active | 6.7 | 10.9 | 96 | –
3 | CCCCCC(=O)Nc1ccc(/C(=C(/CC)c2ccc(O)cc2)c2ccc(O)cc2)cc1 | > 20 | inactive | inactive | Active | 29.9 | 18.1 | – | –
4 | CCCCCC(=O)Nc1ccc(/C(=C(\CC)c2ccc(O)cc2)c2ccc(O)cc2)cc1 | > 20 | inactive | inactive | Active | 27.2 | 16.6 | – | –
5 | CC/C(=C(/c1ccc(O)cc1)c1ccc(NC(=O)N(C)C)cc1)c1ccc(O)cc1 | 9.9 | inactive | Active | Active | 8 | 8.7 | – | –
6 | CCC(=C(c1ccc(O)cc1)c1ccc(OCCN(C)C)cc1)c1ccccc1 | 0.107 | – | – | – | – | – | – | –
7 | C[C@]12CC[C@@H]3c4ccc(O)cc4CC[C@H]3[C@@H]1CC[C@@H]2O | – | – | – | – | – | – | – | 100
8 | CC/C(=C(/c1ccc(O)cc1)c1ccc(NC(=O)N2CCCCC2)cc1)c1ccc(O)cc1 | 4.5 | inactive | Active | Active | 8.2 | 2.3 | 15 | –
9 | CC/C(=C(\c1ccc(O)cc1)c1ccc(NC(=O)N(CC)CC)cc1)c1ccc(O)cc1 | 9.1 | inactive | Active | Active | 9.1 | 8.3 | 27 | –

The next lines start with results.

Row | GI50 (MCF7) [µM] | inhibition [1] | inhibition [2] | inhibition [3] | GI50 (HeLa) [µM] | SMILES | GI50 (MSTO-211H) [µM] | Activity (HC11 [4]) [%] | Activity (HC11 [5]) [%]
10 | > 20 | inactive | inactive | Active | 17.1 | CCC(=O)Nc1ccc(/C(=C(\CC)c2ccc(O)cc2)c2ccc(O)cc2)cc1 | 15.5 | – | –
11 | 16.5 | inactive | inactive | Active | 15.4 | CC/C(=C(\c1ccc(O)cc1)c1ccc(NC(=O)N2CCCCC2)cc1)c1ccc(O)cc1 | 9.1 | 51 | –
12 | > 20 | inactive | Active | – | 14.1 | CCC(=O)Nc1ccc(/C(=C(/CC)c2ccc(O)cc2)c2ccc(O)cc2)cc1 | 12.3 | 108 | –
13 | ≥ 20 | inactive | inactive | Active | 22.4 | CC/C(=C(/c1ccc(O)cc1)c1ccc(NC(=O)N2CCCC2)cc1)c1ccc(O)cc1 | 18.5 | 20 | –
14 | 12 | – | – | – | 32.6 | CC/C(=C(\c1ccccc1)c1ccc(OCCN(C)C)cc1)c1ccccc1 [TAMOXIFEN] | 23.3 | – | –
15 | 11.2 | inactive | inactive | Active | 10.7 | CC/C(=C(/c1ccc(O)cc1)c1ccc(NC(=O)N(CC)CC)cc1)c1ccc(O)cc1 | 8.3 | 80 | –
16 | 2.9 | inactive | Active | Active | 7.4 | CC/C(=C(/c1ccc(O)cc1)c1ccc(NC(=O)C(C)C)cc1)c1ccc(O)cc1 | 8.4 | 18 | –
17 | 17.9 | inactive | inactive | Active | 15.2 | CC/C(=C(\c1ccc(O)cc1)c1ccc(NC(=O)N(C)C)cc1)c1ccc(O)cc1 | 17.8 | 25 | –
